Reference: ChEMBL document CHEMBL2311333, “Synthesis and antimycobacterial evaluation of pyrazinamide derivatives with benzylamino substitution” (Bioorg Med Chem Lett, 2013)

Assays:
Mycobacterium kansasii = assay: Antimycobacterial activity against Mycobacterium kansasii CNCTC My 235/80 after 10 to 14 days by microdilution panel method; type: functional
In short: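 Microdilution panel method. Strain obtained from Czech National Collection of Type Cultures (CNCTC My 235/80). MIC in μg/mL read visually as the lowest compound concentration that inhibited mycobacterial growth.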

Mycobacterium avium [1] = assay: Antimycobacterial activity against Mycobacterium avium CNCTC My 152/73 after 10 to 14 days by microdilution panel method; type: functional
In short: (§1)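 Whole-cell microdilution panel assay on strains from the Czech National Collection of Type Cultures (M. tuberculosis H37Rv My 331/88, M. avium ssp. avium Chester My 80/72, M. avium My 152/73). MIC (μg/mL) was read visually as the lowest concentration of compound that inhibited mycobacterial growth.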

[2] = tested on: Mycobacterium tuberculosis; assay: Antimycobacterial activity against Mycobacterium tuberculosis H37Rv CNCTC My 331/88 after 10 to 14 days by microdilution panel method; type: functional; in short: as §1
Mycobacterium avium [3] = assay: Antimycobacterial activity against Mycobacterium avium CNCTC My 80/72 after 10 to 14 days by microdilution panel method; type: functional; in short: as §1
[4] = Lipophilicity, log K of the compound in methanol-water mixture by HPLC analysis; type: physicochemical
HepG2 = assay: Cytotoxicity against human HepG2 cells; type: cell-based
[5] = Selectivity index, ratio of IC50 for human HepG2 cells to MIC for Mycobacterium tuberculosis H37Rv CNCTC My 331/88; type: functional
In short: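 Cytotoxicity was measured as the decrease in viability of human liver Hep G2 cells, read colorimetrically by tetrazolium salt reduction over a dilution series. IC50 was taken from this readout, and SI was calculated as the Hep G2 IC50 divided by the M. tuberculosis H37Rv MIC from the microdilution panel assay.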

[6] = tested on: Mycobacterium tuberculosis; assay: Ratio of pyrazinamide MIC to compound MIC for Mycobacterium tuberculosis H37Rv CNCTC My 331/88; type: functional

SMILES | MIC (Mycobacterium kansasii) | MIC (Mycobacterium avium [1]) | MIC [2] | MIC (Mycobacterium avium [3]) | log K [4] | IC50 (HepG2) [µM] | Selectivity Index [5] | Ratio [6]
N#Cc1cnc(C#N)c(NCc2ccc(Cl)c(Cl)c2)n1 | > 100 µg/mL | > 100 µg/mL | > 100 µg/mL | > 100 µg/mL | 0.783 |  |  | 
N#Cc1cnc(C(N)=O)c(NCc2ccc(Cl)c(Cl)c2)n1 | > 100 µg/mL | > 100 µg/mL | > 100 µg/mL | > 100 µg/mL | 0.7353 |  |  | 
COc1ccc(CNc2nc(C#N)cnc2C(N)=O)cc1 | > 100 µg/mL | > 100 µg/mL | > 100 µg/mL | > 100 µg/mL | 0.3074 |  |  | 
COc1ccc(CNc2nc(C#N)cnc2C#N)cc1 | 99 µM | > 100 µg/mL | 188 µM | > 100 µg/mL | 0.3259 | 95.9 | 0.5 | 
N#Cc1cnc(C(N)=O)c(NCc2cccc(Cl)c2)n1 | > 100 µg/mL | > 100 µg/mL | > 100 µg/mL | > 100 µg/mL | 0.5141 |  |  | 
Cc1ccc(CNc2nc(C#N)cnc2C#N)cc1 | > 100 µg/mL | > 100 µg/mL | 25 µM | > 100 µg/mL | 0.5598 | 70.8 | 2.8 | 2
N#Cc1cnc(C#N)c(NCc2ccc(Cl)cc2)n1 | 46 µM | > 100 µg/mL | 93 µM | > 100 µg/mL | 0.5735 | 35.5 | 0.4 | 
N#Cc1cnc(C#N)c(NCc2cccc(Cl)c2)n1 | 46 µM | > 100 µg/mL | 46 µM | > 100 µg/mL | 0.5456 | 40 | 0.9 | 
N#Cc1cnc(C(N)=O)c(NCc2ccc(Cl)cc2)n1 | > 100 µg/mL | > 100 µg/mL | > 100 µg/mL | > 100 µg/mL | 0.5421 |  |  | 
N#Cc1cnc(C(N)=O)c(NCc2ccccc2)n1 | > 100 µg/mL | > 100 µg/mL | > 100 µg/mL | > 100 µg/mL | 0.326 |  |  | 
N#Cc1cnc(C#N)c(NCc2ccccc2)n1 | 106 µM | 53 µM | 53 µM | 106 µM | 0.335 | 60.8 | 1.1 | 
NC(=O)c1cnccn1 [PYRAZINAMIDE] | > 100 µg/mL | > 100 µg/mL | 51 µM | > 100 µg/mL |  |  | 775 | 
N#Cc1cnc(C#N)c(NCc2ccc(N)cc2)n1 | > 100 µg/mL | > 100 µg/mL | 100 µM | > 100 µg/mL | -0.1621 | 549 | 5.5 | 
N#Cc1cnc(C(N)=O)c(NCc2ccc(N)cc2)n1 | > 100 µg/mL | > 100 µg/mL | 47 µM | > 100 µg/mL | -0.2005 | > 1000 | >21.3 | 
N#Cc1cnc(C#N)c(NCc2cccc([N+](=O)[O-])c2)n1 | > 100 µg/mL | > 100 µg/mL | > 100 µg/mL | > 100 µg/mL | 0.2049 |  |  | 
Cc1ccc(CNc2nc(C#N)cnc2C(N)=O)cc1 | > 100 µg/mL | > 100 µg/mL | 47 µM | > 100 µg/mL | 0.5533 | 54.6 | 1.2 | 
NNC(=O)c1ccncc1 [ISONIAZID] | 91 µM | 23 µM | 11 µM | 46 µM |  |  |  | 
N#Cc1cnc(C#N)c(NCc2cccc(C(F)(F)F)c2)n1 | > 100 µg/mL | > 100 µg/mL | > 100 µg/mL | > 100 µg/mL | 0.5615 |  |  | 
N#Cc1cnc(C(N)=O)c(NCc2cccc([N+](=O)[O-])c2)n1 | > 100 µg/mL | > 100 µg/mL | 84 µM | > 100 µg/mL | 0.1331 | 457 | 5.4 | 
Cc1ccccc1CNc1nc(C#N)cnc1C#N | > 100 µg/mL | > 100 µg/mL | > 100 µg/mL | > 100 µg/mL | 0.5043 |  |  | 
N#Cc1cnc(C(N)=O)c(NCc2cccc(C(F)(F)F)c2)n1 | > 100 µg/mL | > 100 µg/mL | 78 µM | > 100 µg/mL | 0.5104 | 27.8 | 0.4 | 
